Results as given in ChEMBL document CHEMBL1145979, “Synthetic analogues of the bacterial signal (quorum sensing) molecule N-(3-oxododecanoyl)-L-homoserine lactone as immune modulators” (J Med Chem, 2003).

Key:
Mus musculus [1] = species on record: Mus musculus; assay: Inhibition of murine splenocyte proliferation; Not active; assay type: functional
Procedure, shortened: (§1)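 Spleens from 8-week-old female BALB/c mice were made into single-cell suspensions and the red cells lysed (Tris/NH4Cl, pH 7.2). Cultured at 100 000 cells per well in complete T-cell medium with ConA 1 μg/mL and doubling-down dilutions of compound from 1 mM to 0.1 μM, 48 h at 37 °C, 5% CO2. Then 0.25 μCi [³H]-thymidine was added for 24 h and uptake counted; IC50 derived.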

Mus musculus [2] = species on record: Mus musculus; assay: Inhibition of murine splenocyte proliferation; assay type: functional; procedure, shortened: as §1

CCCCCCCCCC(=O)CC(N)=O
IC50 (Mus musculus [1]): Not Active

CCCCCCCCC(=O)CC(=O)N[C@H]1CCOC1=O
IC50 (Mus musculus [2]): 8.9 µM

O=C(O)CCCCCCCCCCC(=O)CC(=O)N[C@H]1CCOC1=O
IC50 (Mus musculus [1]): Not Active

CCCCCCCCCC(=O)CC(=O)N[C@@H](CCO)C(=O)OC
IC50 (Mus musculus [2]): 53 µM

C=CCCCCCCCCC(=O)CC(=O)N[C@H]1CCOC1=O
IC50 (Mus musculus [2]): 7 µM

CCCCCC(=O)CC(=O)N[C@H]1CCOC1=O
IC50 (Mus musculus [2]): 400 µM

CCCCCCCC(=O)CC(=O)N[C@H]1CCOC1=O
IC50 (Mus musculus [2]): 21 µM

CCCCCCCCCCCC(=O)CC(=O)N[C@H]1CCOC1=O
IC50 (Mus musculus [2]): 6.3 µM

CCCCCCCCCC(=O)CC(=O)N[C@H]1CCOC1=O
IC50 (Mus musculus [2]): 4 µM

CCCCCC(C)CCC(=O)CC(=O)N[C@H]1CCOC1=O (some centres undefined)
IC50 (Mus musculus [2]): 5 µM

O=C(CCCCCCCCCCBr)CC(=O)N[C@H]1CCOC1=O
IC50 (Mus musculus [2]): 3 µM

CCCCCCCCCC(O)CC(=O)N[C@H]1CCOC1=O (some centres undefined)
IC50 (Mus musculus [2]): 12.5 µM

CCCCCCCCCCCC(O)CC(=O)N[C@H]1CCOC1=O (some centres undefined)
IC50 (Mus musculus [2]): 7 µM

CCCCCCCCCCCC(=O)N[C@H]1CCOC1=O
IC50 (Mus musculus [2]): 52 µM

COC(=O)CCCCCCCCCC(=O)CC(=O)N[C@H]1CCOC1=O
IC50 (Mus musculus [2]): 60 µM

O=C(CCCCCCCCCBr)CC(=O)N[C@H]1CCOC1=O
IC50 (Mus musculus [2]): 6 µM

CCCCCCCCCCC(=O)CC(=O)N[C@H]1CCOC1=O
IC50 (Mus musculus [2]): 4.3 µM

CCCCCCCCCC(=O)N[C@H]1CCOC1=O
IC50 (Mus musculus [2]): 33 µM

CCCCCCCCCC(=O)CC(=O)NC1CCSC1=O (centres undefined)
IC50 (Mus musculus [2]): 150 µM

O=C(CCCCCCCCCO)CC(=O)N[C@H]1CCOC1=O
IC50 (Mus musculus [2]): 8 µM

CCC/C=C/CCCCCCC(=O)CC(=O)N[C@H]1CCOC1=O
IC50 (Mus musculus [2]): 15 µM

CCCCCC/C=C\CCCC(=O)CC(=O)N[C@H]1CCOC1=O
IC50 (Mus musculus [2]): 17 µM

C=CCCCCCCCCCC(=O)CC(=O)N[C@H]1CCOC1=O
IC50 (Mus musculus [2]): 10 µM

CCCCCCCCCCC(=O)N[C@H]1CCOC1=O
IC50 (Mus musculus [2]): 90 µM
